Results taken from ChEMBL document CHEMBL2331242, “Amberlite IR-120H catalyzed MCR: design, synthesis and crystal structure analysis of 1,8-dioxodecahydroacridines as potential inhibitors of sirtuins” (Bioorg Med Chem Lett, 2013).

biological target: NAD-dependent histone deacetylase SIR2 (Saccharomyces cerevisiae S288c) (UniProt P06700); assay: Inhibition of yeast TEL::-URA3 Sir2 assessed as growth inhibition of yeast at 50 uM after 24 to 48 hrs
In short: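 Yeast cell-based reporter silencing screen for Sir2, the yeast homologue of SIRT1. Strain TEL::URA3 (MATα ura3-52 lys2-801 ade2-101 trpΔ63 his3Δ200 leu2-Δ1 TEL adh4::URA3) carries URA3 inserted at a telomeric locus, where Sir2 silences it. Inhibition was scored as inhibition of growth of this strain in the presence of 5-fluoroorotic acid. Compounds were tested at 50 µM, with splitomicin as the reference inhibitor.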

NAD-dependent histone deacetylase SIR2 (Saccharomyces cerevisiae S288c), sequence (P06700 whole entry): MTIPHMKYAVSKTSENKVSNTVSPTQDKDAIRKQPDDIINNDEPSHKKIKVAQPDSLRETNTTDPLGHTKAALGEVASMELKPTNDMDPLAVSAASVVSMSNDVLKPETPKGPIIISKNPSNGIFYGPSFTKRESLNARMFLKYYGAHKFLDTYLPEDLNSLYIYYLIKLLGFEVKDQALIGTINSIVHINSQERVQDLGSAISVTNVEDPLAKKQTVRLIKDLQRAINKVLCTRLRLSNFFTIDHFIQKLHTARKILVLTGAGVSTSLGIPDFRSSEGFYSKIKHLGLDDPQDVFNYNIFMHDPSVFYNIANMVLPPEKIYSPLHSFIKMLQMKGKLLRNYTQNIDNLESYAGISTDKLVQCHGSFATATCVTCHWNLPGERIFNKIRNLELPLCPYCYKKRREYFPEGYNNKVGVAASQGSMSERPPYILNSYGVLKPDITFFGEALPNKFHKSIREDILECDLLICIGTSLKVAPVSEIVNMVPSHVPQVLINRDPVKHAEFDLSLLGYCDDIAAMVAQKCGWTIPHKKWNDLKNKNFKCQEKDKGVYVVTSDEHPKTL

| Structure (SMILES) | inhibition |
| --- | --- |
| CC1(C)CC(=O)C2=C(C1)N(c1ccccc1)C1=C(C(=O)CC(C)(C)C1)C2c1ccccc1O | 15.6% |
| CC1(C)CC(=O)C2=C(C1)N(c1ccccc1I)C1=C(C(=O)CC(C)(C)C1)C2c1cccc(O)c1 | 23.7% |
| CC1(C)CC(=O)C2=C(C1)N(c1ccc(Cl)cc1)C1=C(C(=O)CC(C)(C)C1)C2c1cccc([N+](=O)[O-])c1 | 29.2% |
| CCOC(=O)c1c(N2C3=C(C(=O)CC(C)(C)C3)C(c3cccs3)C3=C2CC(C)(C)CC3=O)sc2c1CCCC2 | 16.2% |
| CC1(C)CC(=O)C2=C(C1)N(c1ccc(Br)cc1)C1=C(C(=O)CC(C)(C)C1)C2c1ccc2ccccc2c1 | 10.6% |
| CC1(C)CC(=O)C2=C(C1)N(c1ccc(I)cc1)C1=C(C(=O)CC(C)(C)C1)C2c1cccs1 | 13% |
| CC1(C)CC(=O)C2=C(C1)N(c1ccc(I)cc1)C1=C(C(=O)CC(C)(C)C1)C2c1cccc([N+](=O)[O-])c1 | 35.2% |

Results, then the compound that gave them:

| inhibition | Structure (SMILES) |
| --- | --- |
| 30.2% | Cc1ccc(N2C3=C(C(=O)CC(C)(C)C3)C(c3cccc(O)c3)C3=C2CC(C)(C)CC3=O)cc1 |
| 12.8% | CC(=O)c1ccc(N2C3=C(C(=O)CC(C)(C)C3)C(c3cccc(O)c3)C3=C2CC(C)(C)CC3=O)cc1 |
| 41.1% | CC1(C)CC(=O)C2=C(C1)N(c1ccc(I)cc1)C1=C(C(=O)CC(C)(C)C1)C2c1cccc(O)c1 |
| 28.4% | CC1(C)CC(=O)C2=C(C1)N(c1ccc(F)cc1)C1=C(C(=O)CC(C)(C)C1)C2c1cccc(F)c1 |
| 28.5% | CC1(C)CC(=O)C2=C(C1)N(c1ccc(C(F)(F)F)cc1)C1=C(C(=O)CC(C)(C)C1)C2c1cccc(O)c1 |
| 32.5% | CC1(C)CC(=O)C2=C(C1)N(c1ccc(Br)cc1)C1=C(C(=O)CC(C)(C)C1)C2c1cccc(O)c1 |
| 33.5% | CC1(C)CC(=O)C2=C(C1)N(c1ccc(F)cc1)C1=C(C(=O)CC(C)(C)C1)C2c1cccc(O)c1 |
| 17.9% | CC1(C)CC(=O)C2=C(C1)N(c1ccc(C#N)cc1)C1=C(C(=O)CC(C)(C)C1)C2c1cccc(O)c1 |
